“And” between values parts separate entries of the source, which are not always exact repeats. Identical values can stand only once. “Also recorded” adds a separate entry of the source. Like-named read-outs stand apart in the source and are kept apart here.
What was measured:
recombinant CES1 [1] = molecular target: T1, recombinant CES1 (Homo sapiens, UniProt P23141); assay: Inhibition of carboxylesterase activity of recombinant human CES1; assay type: biochemical; settings: for Effect on carboxylesterase activity of recombinant CES1 (in words) / Mode of inhibition of recombinant CES1 / Inhibition of carboxylesterase activity of CES1: pNPV; for Mode of inhibition of recombinant CES1: curve fit of fractional inhibition, Dixon plots; for Inhibition of carboxylesterase activity of CES1: concentration not given
T1 sequence (P23141 18-567): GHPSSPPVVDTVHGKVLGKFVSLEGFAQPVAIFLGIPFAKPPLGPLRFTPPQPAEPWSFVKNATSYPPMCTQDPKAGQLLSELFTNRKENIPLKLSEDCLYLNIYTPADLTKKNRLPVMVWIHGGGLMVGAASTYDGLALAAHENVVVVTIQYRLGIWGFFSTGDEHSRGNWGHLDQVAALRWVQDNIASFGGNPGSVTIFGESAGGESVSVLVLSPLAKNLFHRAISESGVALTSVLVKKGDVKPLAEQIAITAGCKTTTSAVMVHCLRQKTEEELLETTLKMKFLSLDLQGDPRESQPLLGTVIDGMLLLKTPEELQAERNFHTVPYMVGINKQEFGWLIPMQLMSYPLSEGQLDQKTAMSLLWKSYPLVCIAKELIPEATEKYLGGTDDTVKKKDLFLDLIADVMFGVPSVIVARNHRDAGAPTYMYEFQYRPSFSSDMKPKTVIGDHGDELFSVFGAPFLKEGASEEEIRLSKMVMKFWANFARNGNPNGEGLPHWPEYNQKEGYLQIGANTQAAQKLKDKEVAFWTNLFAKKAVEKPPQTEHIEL

[2] = molecular target: T2, carboxylesterase activity of THP1 cell lysates (Homo sapiens, UniProt P23141); assay: Inhibition of carboxylesterase activity of THP1 cell lysates; assay type: biochemical
T2 sequence (P23141 18-567): T1 sequence (P23141 18-567)

[3] = test system: THP1 macrophage foam cells; assay type: cell-based, human; settings: 10 μM; for Change in intracellular cholesteryl esters vs vehicle control: BSA only acceptor
recombinant CES1 [4] = molecular target: T1, recombinant CES1; assay: Activity-based probe; assay type: biochemical
Outline: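 Recombinant human CES1 was expressed in baculovirus-infected Spodoptera frugiperda cells and purified. The enzyme was preincubated with test compound for 30 min and then treated with the activity-based probe fluorophosphonate-biotin. IC50 was estimated from probe labelling.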

recombinant CES2 = molecular target: T3, recombinant CES2 (Homo sapiens, UniProt O00748); assay: Inhibition of recombinant CES2 activity; assay type: biochemical
T3 sequence (O00748 27-559): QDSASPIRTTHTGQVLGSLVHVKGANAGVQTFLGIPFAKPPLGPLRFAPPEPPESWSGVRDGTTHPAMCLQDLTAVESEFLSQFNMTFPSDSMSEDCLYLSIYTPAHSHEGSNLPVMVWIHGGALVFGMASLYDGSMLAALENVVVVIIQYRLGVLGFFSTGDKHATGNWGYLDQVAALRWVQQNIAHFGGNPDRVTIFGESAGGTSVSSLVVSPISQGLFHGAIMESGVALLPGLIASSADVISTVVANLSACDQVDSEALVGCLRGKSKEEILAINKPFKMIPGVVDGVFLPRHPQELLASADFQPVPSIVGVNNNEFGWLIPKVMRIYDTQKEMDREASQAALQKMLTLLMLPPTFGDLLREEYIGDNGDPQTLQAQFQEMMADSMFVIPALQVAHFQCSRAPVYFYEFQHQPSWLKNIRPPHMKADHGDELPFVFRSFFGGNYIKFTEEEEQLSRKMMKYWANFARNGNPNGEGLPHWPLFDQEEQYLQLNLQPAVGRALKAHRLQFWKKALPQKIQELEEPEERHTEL

[5] = cited from earlier work
[6] = test system: intracellular carboxylesterase activity of THP1 cells; assay: Intracellular carboxylesterase activity in intact THP1 monocytes; assay type: cell-based, human; settings: 10 μM, 80 min, pNPV
[7] = molecular target: T4, rat CES1 ortholog (Hydrolase A) (Rattus norvegicus, UniProt P16303); assay: Inhibition of rat CES1 ortholog; assay type: biochemical
T4 sequence (P16303 19-565): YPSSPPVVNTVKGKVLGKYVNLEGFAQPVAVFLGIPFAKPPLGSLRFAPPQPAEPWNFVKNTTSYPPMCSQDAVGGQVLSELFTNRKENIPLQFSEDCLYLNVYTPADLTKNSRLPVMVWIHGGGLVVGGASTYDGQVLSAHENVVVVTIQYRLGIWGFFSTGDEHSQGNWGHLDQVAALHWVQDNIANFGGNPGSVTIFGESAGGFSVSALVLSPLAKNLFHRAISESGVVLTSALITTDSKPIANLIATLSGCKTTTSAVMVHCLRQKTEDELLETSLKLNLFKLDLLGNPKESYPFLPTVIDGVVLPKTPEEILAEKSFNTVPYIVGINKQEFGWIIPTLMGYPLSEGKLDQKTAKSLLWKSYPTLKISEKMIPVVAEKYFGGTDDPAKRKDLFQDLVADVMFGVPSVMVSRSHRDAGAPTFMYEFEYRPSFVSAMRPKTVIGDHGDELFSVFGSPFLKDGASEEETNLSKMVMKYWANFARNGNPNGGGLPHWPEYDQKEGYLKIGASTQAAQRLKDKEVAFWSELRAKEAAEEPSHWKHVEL

recombinant CES1 [8] = molecular target: T1, recombinant CES1; assay type: biochemical; settings: read-out: Inhibition of CES1 hydrolytic activity toward trans-permethrin, 20 μM AA; trans-permethrin 50 μM; 2% (w/v) fatty acid-free bovine serum albumin added
[9] = read-out: CES1 IC50, recombinant CES1, pNPV 500 μM, 15 min preincubation at 37°C
[10] = CES1 IC50, recombinant CES1, pNPV 500 μM, 15 min preincubation at 37°C
[11] = Cell lysate IC50, THP1 cell lysate, pNPV 500 μM, 15 min preincubation at 37°C

## CCCCC/C=C/C=C1/C(=O)C=C[C@@H]1C/C=C\CCCC(=O)O [15-deoxy-Δ^12,14-Prostaglandin J2]
Recombinant CES1 [1]; [9]
  IC50: 13 ± 3 µM

## CCCC/C=C\CCCCCCCC(=O)O [myristoleic acid, 9Z-Tetradecenoic acid]
Recombinant CES1 [1]; [10]
  IC50: 12 ± 2 µM
[2]; [11]
  IC50: 23 ± 6 µM

## CC(C)CC[C@@H](O)[C@@H](C)[C@H]1CC[C@H]2[C@@H]3CC=C4C[C@@H](O)CC[C@]4(C)[C@H]3CC[C@]12C [22(R)-HC, 22(R)-hydroxycholesterol]
Recombinant CES1 [1]
  Effect on carboxylesterase activity of recombinant CES1 (in words): minimal activity
[3]; 12 h
  Change in free cholesterol levels vs vehicle control: No change
  Change in intracellular cholesteryl esters vs vehicle control: significant reduction
[2]; 50 μM oxysterol, pNPV
  Inhibition of carboxylesterase activity of THP1 cell lysate: ~ 30%
[2]; pNPV
  Inhibitory effect on carboxylesterase activity of THP1 cell lysates (in words): little inhibitory activity

## CCCCC/C=C\CC1OC1C/C=C\C/C=C\CCCC(=O)O (stereo not drawn) [11,12-EET, 11,12-Epoxy-5Z,8Z,14Z-eicosatrienoic acid]
Recombinant CES1 [1]; [9]
  IC50: 27 ± 1 µM

## C[C@H](CCC(=O)O)[C@H]1CC[C@H]2[C@@H]3[C@H](O)C[C@@H]4C[C@H](O)CC[C@]4(C)[C@H]3C[C@H](O)[C@]12C [cholate]
Recombinant CES1 [1]; read-out: IC50, CES1 enzyme activity, data not shown
  IC50: ~7000 µM

## CCCCCCCCCCCCCC(=O)O [myristic acid, Tetradecanoic acid]
Recombinant CES1 [1]; [10]
  IC50: 9 ± 3 µM
[2]; [11]
  IC50: 28 ± 4 µM

## CCCCCC1OC1C/C=C\C/C=C\C/C=C\CCCC(=O)O (stereo not drawn) [14,15-EET]
Recombinant CES1 [1]; [9]
  IC50: 38 ± 1 µM

## C[C@@H](CO)CCC[C@@H](C)[C@H]1CC[C@H]2[C@@H]3CC=C4C[C@@H](O)CC[C@]4(C)[C@H]3CC[C@]12C [27-HC, 27-hydroxycholesterol]
Recombinant CES1 [4]
  IC50: 0.04 ± 0.02 µM
Recombinant CES1 [1]
  IC50: 0.05 ± 0.02 µM
  Mode of inhibition of recombinant CES1: partial non-competitive inhibitor
Recombinant CES1 [1]; Kiapp, recombinant CES1, ester substrate 4-MUBA, data not shown
  Ki: 0.0104 ± 0.0013 µM
Recombinant CES1 [1]; Kiapp, recombinant CES1, substrate pNPV, 15 min preincubation with enzyme
  Ki: 0.01 µM and 0.0101 µM
Recombinant CES1 [1]; read-out: Maximum inhibition of CES1 activity
  inhibition at 0.5 µM: ~67%
[3]; 12 and 24 h
  Change in intracellular cholesteryl esters vs vehicle control: no significant changes
[3]; 12 h
  Change in free cholesterol levels vs vehicle control: significantly reduced
Recombinant CES2
  IC50: > 5 µM
[5]
  Predicted solubility limit in aqueous solution: 0.52 µM
[2]; 50 μM oxysterol, pNPV
  Inhibition of carboxylesterase activity of THP1 cell lysate: ~ 78%
[2]; IC50, carboxylesterase activity of THP1 whole-cell lysates, THP1 whole-cell lysates, pNPV
  IC50: 0.033 µM

## CCCCCCCC/C=C\CCCCCCCC(=O)O [oleic acid, 9Z-Octadecenoic acid]
Recombinant CES1 [1]; [10]
  IC50: 7 ± 3 µM
[2]; [11]
  IC50: 11 ± 4 µM

## CCCCCCCCCCCCCCCC(=O)O [palmitic acid, Hexadecanoic acid]
Recombinant CES1 [1]; [10]
  IC50: 25 ± 13 µM
[2]; [11]
  IC50: > 100 µM

## CCCCC[C@H](O)/C=C/[C@H]1[C@H](O)CC(=O)[C@@H]1C/C=C\CCCC(=O)O [Prostaglandin E2]
Recombinant CES1 [1]; [10]
  IC50: > 100 µM

## CC(C)CCC[C@@H](C)[C@H]1CC[C@H]2[C@@H]3C(=O)C=C4C[C@@H](O)CC[C@]4(C)[C@H]3CC[C@]12C [7-ketocholesterol]
Recombinant CES1 [1]
  Inhibition of carboxylesterase activity of CES1: < 15%
[2]; pNPV
  Inhibitory effect on carboxylesterase activity of THP1 cell lysates (in words): little inhibitory activity; also recorded: minimal inhibitory effect

## C[C@H](CC[C@@H]1OC1(C)C)[C@H]1CC[C@H]2[C@@H]3CC=C4C[C@@H](O)CC[C@]4(C)[C@H]3CC[C@]12C [epoxycholesterol, 24(S),25-epoxycholesterol]
[3]; 12 and 24 h
  Change in free cholesterol levels vs vehicle control: reduced
  Change in intracellular cholesteryl esters vs vehicle control: no significant changes
[2]; 50 μM oxysterol, pNPV
  Inhibition of carboxylesterase activity of THP1 cell lysate: ~ 70%
[2]; [11]
  IC50: 8.1 µM

## CC(C)CCC[C@@H](C)[C@H]1CC[C@H]2[C@@H]3CC=C4C[C@@H](O)CC[C@]4(C)[C@H]3CC[C@]12C [cholesterol]
Recombinant CES1 [1]
  Effect on carboxylesterase activity of recombinant CES1 (in words): almost no effect
[2]; pNPV
  Inhibitory effect on carboxylesterase activity of THP1 cell lysates (in words): little inhibitory activity; also recorded: no inhibitory effect

## CCCCC[C@H](O)/C=C/[C@@H]1[C@@H](C/C=C\CCCC(=O)O)[C@@H](O)C[C@H]1O [Prostaglandin F2α]
Recombinant CES1 [1]; [10]
  IC50: > 100 µM

## CCOP(=O)(OCC)Oc1ccc([N+](=O)[O-])cc1 [paraoxon]
[6]
  Inhibition of intracellular carboxylesterase activity: 87%

## C[C@H](CCCC(C)(C)O)[C@H]1CC[C@H]2[C@@H]3CC=C4C[C@@H](O)CC[C@]4(C)[C@H]3CC[C@]12C [25-HC, 25-hydroxycholesterol]
Recombinant CES1 [1]
  Inhibition of carboxylesterase activity of CES1: < 15%
[2]; pNPV
  Inhibitory effect on carboxylesterase activity of THP1 cell lysates (in words): minimal inhibitory effect
[2]; pNPV, listed as 25-hydroxycholesterol
  Inhibitory effect on carboxylesterase activity of THP1 cell lysates (in words): little inhibitory activity

## CCCCC/C=C\C/C=C\CCCCCCCC(=O)O [linoleic acid, 9Z,12Z-Octadecadienoic acid]
Recombinant CES1 [1]; [10]
  IC50: 9 ± 6 µM
[2]; [11]
  IC50: 20 ± 3 µM

## CCCCC/C=C\C/C=C\C/C=C\CCCCC(=O)O [γ-linolenic acid, 6Z,9Z,12Z-Octadecatrienoic acid]
Recombinant CES1 [1]; [10]
  IC50: 19 ± 10 µM
[2]; [11]
  IC50: 23 ± 3 µM

## CC(C)[C@@H](O)CC[C@@H](C)[C@H]1CC[C@H]2[C@@H]3CC=C4C[C@@H](O)CC[C@]4(C)[C@H]3CC[C@]12C [24(S)-HC, 24(S)-hydroxycholesterol]
[2]; pNPV
  Inhibitory effect on carboxylesterase activity of THP1 cell lysates (in words): minimal inhibitory effect
[2]; pNPV, listed as 24(S)-hydroxycholesterol
  Inhibitory effect on carboxylesterase activity of THP1 cell lysates (in words): little inhibitory activity

## CCCCCCCCCCCCCCCCCC(=O)O [stearic acid, Octadecanoic acid]
Recombinant CES1 [1]; [10]
  IC50: > 100 µM
[2]; [11]
  IC50: > 100 µM

## CCCCC/C=C\C/C=C\C/C=C\C/C=C\CCCC(=O)O [AA, 5Z,8Z,11Z,14Z-Eicosatetraenoic acid]
[7]
  IC50: 50 µM
[7]; rat vs human CES1
  IC50 toward rat CES1 relative to the human enzyme: 25 fold
Recombinant CES1 [8]
  inhibition at 20 µM: 14%
Recombinant CES1 [1]
  Ki: 1.7 µM
  Mode of inhibition of recombinant CES1: noncompetitive inhibition model
Recombinant CES1 [1]; [10]
  IC50: 2 ± 1 µM
Recombinant CES2
  IC50: > 100 µM
[2]; 100 μM fatty acid, pNPV
  Inhibition of carboxylesterase activity of THP1 cell lysate: ~ 90%
[2]; [11]
  IC50: 4 ± 1 µM
